Assay results taken from ChEMBL document CHEMBL1124933, “Benzodiazepine receptor binding activity of 8-substituted-9-(3-substituted-benzyl)-6-(dimethylamino)-9H-purines” (J Med Chem, 1990).
pIC50: −log10 of the molar value.

Experiments:
[1] = target: GABA-A receptor; anion channel; assay: Inhibition of specific binding of 1.5 nM [3H]diazepam to rat brain benzodiazepine receptors
Rattus norvegicus = assay: Percent change in Geller-Seifter conflict schedule was determined in Long-Evans rats after (po) administration of gavage of 25 mg/kg; type: functional
Summary of the method: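 Long-Evans rats on a modified Geller-Seifter operant conflict schedule, with conflict-period responding scored. Compounds given by oral gavage as a 0.5% methylcellulose suspension at 25 mg/kg. Chlordiazepoxide reference given at 20 mg/kg.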

| pIC50 [1] | Compound | Change (Rattus norvegicus) [%] |
| --- | --- | --- |
| 5.52 | CN(C)c1ncnc2c1nc(Br)n2Cc1ccccc1 |  |
| 5.82 | CN(C)c1ncnc2c1nc(Br)n2Cc1cccc(NS(C)(=O)=O)c1 |  |
| 5.24 | CN(C)c1ncnc2c1nc(N(C)C)n2Cc1ccccc1 |  |
| 6.22 | CN(C)c1ncnc2c1nc(N(C)C)n2Cc1cccc(N)c1 | -3 |
| 5.27 | COc1nc2c(N(C)C)ncnc2n1Cc1ccccc1 |  |
| 5.10 | CN(C)c1ncnc2c1nc(Br)n2Cc1cccc(NC(=O)c2ccccc2)c1 |  |
| 6.89 | CN(C)c1ncnc2c1nc(O)n2Cc1cccc(NC=O)c1 | -15 |
| 6.44 | CNc1nc2c(N(C)C)ncnc2n1Cc1cccc(NC=O)c1 |  |
| 6.96 | CN(C)c1ncnc2c1nc(N(C)C)n2Cc1cccc(NC=O)c1 | 0 |
| 7.47 | CN(C)c1ncnc2c1ncn2Cc1cccc(NC=O)c1 | -2 |
| 5.28 | COC(=O)Nc1cccc(Cn2c(Br)nc3c(N(C)C)ncnc32)c1 |  |
| 5.07 | Cc1nc2c(N(C)C)ncnc2n1Cc1ccccc1 |  |
| 7.96 | CN(C)c1ncnc2c1nc(Br)n2Cc1cccc(NC=O)c1 | 9 |
| 5.14 | CNc1nc2c(N(C)C)ncnc2n1Cc1cccc(N)c1 |  |
| 6.00 | COc1nc2c(N(C)C)ncnc2n1Cc1cccc(N)c1 | 13 |
| 6.08 | CC(=O)Nc1cccc(Cn2c(Br)nc3c(N(C)C)ncnc32)c1 | 3 |
| 7.60 | CN(C)c1ncnc2c1nc(Br)n2Cc1cccc(NC(N)=O)c1 | 9 |
| 5.74 | CN(C)c1ncnc2c1nc(O)n2Cc1cccc(N)c1 |  |
| 6.96 | CN(C)c1ncnc2c1nc(Br)n2Cc1cccc(N)c1 | 2 |
| 4.77 | CNc1nc2c(N(C)C)ncnc2n1Cc1ccccc1 |  |
| 6.72 | CN(C)c1ncnc2c1nc(Cl)n2Cc1cccc(N)c1 | 15 |
